pKi: −log10 of the molar value. Blank lines part the entries; values can stand above or below the compound they belong to.
Experiments:
Format in all cases: cell-based
Adenosine receptor A3 = biological target: T1, Adenosine receptor A3 (Homo sapiens, UniProt P0DMS8); assay: Displacement of [3H]MRE 3008F20 from human adenosine A3 receptor expressed in CHO cells
T1 sequence (P0DMS8 whole entry): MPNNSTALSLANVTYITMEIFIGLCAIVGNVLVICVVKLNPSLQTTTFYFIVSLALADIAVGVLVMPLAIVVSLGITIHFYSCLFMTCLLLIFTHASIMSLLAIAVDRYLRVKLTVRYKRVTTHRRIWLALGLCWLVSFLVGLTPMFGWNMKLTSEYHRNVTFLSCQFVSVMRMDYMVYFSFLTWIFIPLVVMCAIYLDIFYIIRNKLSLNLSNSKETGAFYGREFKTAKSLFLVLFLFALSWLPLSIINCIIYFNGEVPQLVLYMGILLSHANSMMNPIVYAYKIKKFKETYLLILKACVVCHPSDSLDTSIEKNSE

[1] = biological target: T2, Adenosine receptor A1 (Homo sapiens) (UniProt P30542); assay: (§1) Displacement of [3H]DPCPX from human adenosine A1 receptor expressed in CHO cells; parameters: concentration or dose not given beside the values; conditions: concentration not given here
T2 sequence (whole entry): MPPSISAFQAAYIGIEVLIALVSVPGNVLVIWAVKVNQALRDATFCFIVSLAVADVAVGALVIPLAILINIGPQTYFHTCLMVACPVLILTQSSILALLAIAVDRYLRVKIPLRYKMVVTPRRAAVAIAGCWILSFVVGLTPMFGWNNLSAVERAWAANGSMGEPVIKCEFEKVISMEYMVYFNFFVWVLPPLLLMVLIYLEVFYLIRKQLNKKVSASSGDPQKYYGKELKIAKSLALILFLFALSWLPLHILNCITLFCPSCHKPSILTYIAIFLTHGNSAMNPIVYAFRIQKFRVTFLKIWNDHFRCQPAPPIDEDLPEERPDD
Procedure, shortened: (§2)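 Membranes from transfected CHO cells (50 µg protein/assay) in 50 mM Tris-HCl pH 7.4, incubated 120 min at 25 °C with 1 nM radioligand and at least six to eight test concentrations. Nonspecific binding with 10 µM CHA. Filtration on GF/B filters and scintillation counting. Ki from IC50 by Cheng-Prusoff, nonlinear least-squares fitting.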

Adenosine receptor A1 = biological target: T3, Adenosine receptor A1 (Homo sapiens, UniProt P30542); assay: as §1; procedure, shortened: as §2
T3 sequence (P30542 whole entry): T2 sequence (whole entry)

[2] = biological target: T4, Adenosine receptor A2b (Homo sapiens) (UniProt P29275); assay: (§3) Displacement of [3H]MRE 2029F20 from human adenosine A2B receptor expressed in CHO cells; parameters: concentration or dose not given beside the values; conditions: concentration not given here
T4 sequence (whole entry): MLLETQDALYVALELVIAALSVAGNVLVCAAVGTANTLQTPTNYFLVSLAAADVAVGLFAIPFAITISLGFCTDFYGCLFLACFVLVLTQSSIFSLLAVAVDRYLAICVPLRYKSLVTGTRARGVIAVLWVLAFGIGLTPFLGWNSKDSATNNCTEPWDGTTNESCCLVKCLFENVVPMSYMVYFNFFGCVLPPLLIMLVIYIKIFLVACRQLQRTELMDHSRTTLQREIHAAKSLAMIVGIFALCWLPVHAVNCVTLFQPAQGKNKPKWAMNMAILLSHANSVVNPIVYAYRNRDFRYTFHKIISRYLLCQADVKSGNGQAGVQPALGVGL
Procedure, shortened: (§4)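 Run 60 min at 25 °C in 50 mM Tris-HCl, 10 mM MgCl2, 1 mM EDTA, 0.1 mM benzamidine, pH 7.4, with 2 IU/mL adenosine deaminase, 40 nM radioligand and CHO membranes (20 µg protein/assay). At least six to eight test concentrations. Nonspecific binding with 100 µM NECA. Filtration and counting, Ki by Cheng-Prusoff.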

Adenosine receptor A2b = biological target: T5, Adenosine receptor A2b (Homo sapiens, UniProt P29275); assay: as §3; procedure, shortened: as §4
T5 sequence (P29275 whole entry): T4 sequence (whole entry)

Adenosine receptor A2a = Adenosine receptor A2a (Homo sapiens, UniProt P29274); assay: Displacement of [3H]ZM241385 from human adenosine A2A receptor expressed in CHO cells; conditions: for inhibition: concentration not given here
Procedure, shortened: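 CHO-derived membranes (50 µg protein/assay) in 50 mM Tris-HCl, 10 mM MgCl2, pH 7.4, competed with at least six to eight compound concentrations for 60 min at 25 °C. Nonspecific binding defined by 1 µM ZM 241385. Bound ligand collected on GF/B filters and counted. Ki derived from IC50 via Cheng-Prusoff.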

Chain of Adenosine receptor A2a (P29274 whole entry): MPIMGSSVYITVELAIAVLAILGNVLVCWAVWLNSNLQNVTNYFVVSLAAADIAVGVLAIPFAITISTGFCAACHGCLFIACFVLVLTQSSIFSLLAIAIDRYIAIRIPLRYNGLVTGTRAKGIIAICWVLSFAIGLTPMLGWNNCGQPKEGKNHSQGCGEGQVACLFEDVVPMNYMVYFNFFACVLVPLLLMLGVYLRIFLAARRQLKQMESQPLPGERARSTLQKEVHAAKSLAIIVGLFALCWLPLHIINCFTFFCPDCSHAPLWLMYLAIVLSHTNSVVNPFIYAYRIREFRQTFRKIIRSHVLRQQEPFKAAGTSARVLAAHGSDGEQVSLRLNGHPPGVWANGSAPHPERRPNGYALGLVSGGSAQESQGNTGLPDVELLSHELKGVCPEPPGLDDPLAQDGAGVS

pKi (Adenosine receptor A3): 6.92
Structure (SMILES): CCOC(=O)c1c(CC)nc(-c2ccccc2)c(C(=O)OCC)c1CC

pKi (Adenosine receptor A3): 7.72
Structure (SMILES): CCCOC(=O)c1c(-c2ccccc2)nc(CC)c(C(=O)OCC)c1CCC

pKi (Adenosine receptor A3): 6.68
Structure (SMILES): CCCOC(=O)c1c(C)nc(-c2ccccc2)c(C(=O)OCC)c1C

pKi (Adenosine receptor A3; cho): 5.92
Structure (SMILES): O=C(Nc1ccccc1)Nc1ncnc2ccccc12

pKi (Adenosine receptor A3): 6.59
Structure (SMILES): Cc1cccnc1-c1nc(NC(=O)Nc2ccccc2)c2ccccc2n1

pKi (Adenosine receptor A3): 6.42
Structure (SMILES): CCOC(=O)c1c(CC)c(C(=O)OCC)c(-c2ccccc2)[n+](C)c1C

pKi (Adenosine receptor A3): 9.25
Structure (SMILES): CCn1cc2c(nc(NC(=O)Nc3ccccc3OC)n3nc(-c4ccco4)nc23)n1

pKi (Adenosine receptor A3): 7.87
Structure (SMILES): CCOC(=O)c1c(-c2ccccc2)nc(CC)c(C(=O)SCC)c1CC

pKi (Adenosine receptor A3): 6.74
Structure (SMILES): CCOC(=O)c1c(C)nc(-c2ccccc2)c(C(=O)OCC)c1CC

pKi (Adenosine receptor A3): 8.10
Structure (SMILES): CCCOC(=O)c1c(CC)nc(-c2cccc(Cl)c2)c(C(=O)OCCC)c1CC

pKi (Adenosine receptor A3): 7.85
inhibition [1]: 74%
pKi (Adenosine receptor A1): < 6.00
inhibition [2]: 66%
pKi (Adenosine receptor A2b): < 6.00
pKi (Adenosine receptor A2a): < 6.00
inhibition (Adenosine receptor A2a): 89%
Structure (SMILES): O=C(Nc1ccncc1)Nc1nc2nn(CCCOCc3ccccc3)cc2c2nc(-c3ccco3)nn12

pKi (Adenosine receptor A3): 9.07
Structure (SMILES): CCn1cc2c(nc(NC(=O)Nc3ccc(F)cc3)n3nc(-c4ccco4)nc23)n1

pKi (Adenosine receptor A3): 7.70
Structure (SMILES): CCOC(=O)c1c(-c2ccccc2)nc(C)c(C(=O)SCC)c1C

pKi (Adenosine receptor A3): 6.71
Structure (SMILES): CCCc1c(C(=O)SCC)c(C)nc(-c2ccccc2)c1C(=O)OCC

pKi (Adenosine receptor A3): 7.57
inhibition [1]: 71%
pKi (Adenosine receptor A1): < 6.00
inhibition [2]: 65%
pKi (Adenosine receptor A2b): < 6.00
pKi (Adenosine receptor A2a): < 6.00
inhibition (Adenosine receptor A2a): 97%
Structure (SMILES): O=C(Nc1ccncc1)Nc1nc2nn(CCOCc3ccccc3)cc2c2nc(-c3ccco3)nn12

pKi (Adenosine receptor A3): 8.08
Structure (SMILES): CCCOC(=O)c1c(-c2ccccc2)nc(CC)c(C(=O)OCC)c1CC

pKi (Adenosine receptor A3): 8.70
pKi (Adenosine receptor A1): 6.46
inhibition [2]: 73%
pKi (Adenosine receptor A2b): < 6.00
pKi (Adenosine receptor A2a): < 6.00
inhibition (Adenosine receptor A2a): 95%
Structure (SMILES): O=C(Nc1ccncc1)Nc1nc2nn(CCCO)cc2c2nc(-c3ccco3)nn12

pKi (Adenosine receptor A3): 9.85
Structure (SMILES): CCn1cc2c(n1)N=C(NC(=O)Nc1ccc(C)cc1)N1N=C(c3ccco3)NC21 (stereo unspecified)

pKi (Adenosine receptor A3): 7.47
inhibition [1]: 92%
pKi (Adenosine receptor A1): < 6.00
inhibition [2]: 99%
pKi (Adenosine receptor A2b): < 6.00
pKi (Adenosine receptor A2a): < 6.00
inhibition (Adenosine receptor A2a): 93%
Structure (SMILES): O=C(Nc1cccnc1)Nc1nc2nn(CCO)cc2c2nc(-c3ccco3)nn12

pKi (Adenosine receptor A3): 8.29
inhibition [1]: 74%
pKi (Adenosine receptor A1): < 6.00
inhibition [2]: 71%
pKi (Adenosine receptor A2b): < 6.00
pKi (Adenosine receptor A2a): < 6.00
inhibition (Adenosine receptor A2a): 96%
Structure (SMILES): O=C(Nc1ccncc1)Nc1nc2nn(CCO)cc2c2nc(-c3ccco3)nn12

pKi (Adenosine receptor A3): 8.05
inhibition [1]: 85%
pKi (Adenosine receptor A1): < 6.00
inhibition [2]: 58%
pKi (Adenosine receptor A2b): < 6.00
pKi (Adenosine receptor A2a): < 6.00
inhibition (Adenosine receptor A2a): 82%
Structure (SMILES): O=C(Nc1cccnc1)Nc1nc2nn(CCOCc3ccccc3)cc2c2nc(-c3ccco3)nn12

Reference: ChEMBL document CHEMBL1138915, “Pharmacophore based receptor modeling: the case of adenosine A3 receptor antagonists. An approach to the optimization of protein models” (J Med Chem, 2006)
